# H69AR inhibit – blocks growth of human H69AR lung tumor cells; H69AR lung tumor viability, ATP luminescence, 72 h; active compounds read low; viability, % at 10 µM; 85,000 compounds, 6% hits;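 active = viability at or below 40%; inactive = viability above 40%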;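 also: multidrug resistant small cell line overexpressing MRP-1 efflux transporter; 100% = mean luminescence of untreated control wells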
# Lung fibro prol – blocks proliferation of human lung fibroblasts; LL 47 human lung fibroblast viability, ATP luminescence; active compounds read low; viability, % at 10 µM; 85,000 compounds, 1.1% hits; AID 719;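 active = viability at or below 50% in the single dose screen; inactive = viability above 50%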;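 also: compound exposure lasted 72 h before the ATP readout; 100% = median luminescence of untreated cell-only wells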
#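 Signal: luminescent ATP detection, CellTiter-Glo; assay system: LL 47 human lung fibroblasts; input: 1,150 cells/well; incubation: overnight cell rest, 72 h compound treatment at 37 °C; measure: % viability versus median cells-only luminescence; medium: IMEM growth medium with 15% fetal bovine serum; dosing: compound addition at 0.1% DMSO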
# HCT116 bCat-KO – beta-catenin-lacking colon tumor cell growth suppression | HCT116 beta-catenin knockout viability, CellTiter-Glo, 60 h; active compounds read low | AID 818 | viability, % at 10 µM | 140,000 compounds, 1.5% hits;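 active = viability at or under a set limit, the compound median less 4 SD, cut at about 6% in these data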;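 also: 0% = Hyamine 1622 control at 20 µM and 100% = untreated cell control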
# HUVEC prolif 384 – human endothelial cell proliferation inhibition | viability, % at 10 µM (by protocol) | 86,000 compounds, 1.1% hits | HUVEC proliferation, CellTiter-Glo luminescence, 72 h; active compounds read low;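 active = viability at or below 30%; inactive = viability above 30%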;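 also: 100% = median luminescence of DMSO-only cell control wells on each plate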
# PTEN del growth – suppresses growth of cells with PTEN deletion | HCT116 PTEN-null viability, CellTiter-Glo, 60 h; active compounds read low | viability, % at 10 µM | 140,000 compounds, 1.2% hits | AID 827;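 active = viability at or below a set limit, 4 SD under the median of all tested compounds, cut at about 3.7% in these data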;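 also: PTEN knockout HCT116 line with beta catenin targeted HCT116 as companion control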
# The depositor's hits bear a star; · = no result shown. Only a selection was taken, and hits are over-represented in it overall.
SMILES,H69AR inhibit,Lung fibro prol,HCT116 bCat-KO,HUVEC prolif 384,PTEN del growth
CC(NC(=O)CSc1nc2sc3c(c2c(=O)n1-c1ccccc1)CCCC3)c1ccccc1 (stereo not drawn),1.9*,92,71,67,70
COc1ccc(CNC(=O)c2ccc(-c3ccccc3)cc2)cc1,·,·,102,·,96
Clc1cccc(-c2nnc3sc(-c4ccc5c(c4)OCO5)nn23)c1,·,100,·,106,·
CCOC(=O)c1c(NC(=O)c2cc(-c3ccc(Cl)s3)nc3ccccc23)sc(C(N)=O)c1C,·,·,3.6*,·,1.2*
COc1ccc(-c2nc(Cn3c(SCc4cccc(F)c4)nc4ccncc43)c(C)o2)cc1OC,54,87,64,58,68
C=CCn1c(SCC(=O)c2ccc(O)c(O)c2)nnc1-c1ccccc1OC,20*,68,47,76,66
COc1ccc(S(=O)(=O)N2CCN(Cc3cccc(Cl)c3)CC2)cc1,·,·,87,·,86
CCN(CC)S(=O)(=O)c1cccc(C(=O)Nc2cccc(C)c2)c1,25*,102,33,92,48
Cc1ccc(C(=O)c2cc(C)sc2NC(=O)CN2CCN(C(=O)c3ccco3)CC2)cc1,28*,86,68,70,71
COc1cccc(Nc2nc(-c3ccc4c(c3)OCCO4)cs2)c1,37*,96,29,73,34
Cc1cccc(CN2CCC(CNC(=O)CCNC(=O)Cn3ccc4ccccc4c3=O)CC2)c1,·,·,95,·,103
O=C1C(NS(=O)(=O)c2cccs2)=C(N2CCN(c3cccc(C(F)(F)F)c3)CC2)C(=O)c2ccccc21,55,91,75,68,61
CCCCCCCCCCCCCCCC[n+]1ccc(/C=N/O)cc1,·,·,0.9*,·,1.0*
Cc1ccc(-c2nn3c(-c4ccco4)nnc3c3ccccc23)cc1S(=O)(=O)NCC1CCCO1 (stereo not drawn),16*,89,69,72,45
O=C(Nc1ccc2nc(-c3cccnc3)[nH]c2c1)c1ccccc1F,34*,109,99,94,112
CCC(C(=O)OCC(=O)Nc1cc(Cl)cc(Cl)c1)c1ccccc1 (stereo not drawn),·,·,80,·,77
Cc1nn(CC(O)CN2c3ccccc3Sc3ccccc32)c(C)c1Br (stereo not drawn),27*,88,65,59,52
O=C(/C=C/c1ccco1)NC(=S)Nc1ccc(O)c(-c2nc3ccccc3s2)c1,·,·,2.2*,·,8
OCc1ccccc1N=c1ssnc1Cl,60,97,101,96,94
CCOC(=O)Cc1csc(NC(=O)c2c(O)c3ccccc3n(C)c2=O)n1,59,103,·,104,·
O=C(Nc1ccc(N2CCCC2)cc1)c1ccccc1F,47,96,90,74,93
Cc1ccc2oc(=O)c3cnn(CC(=O)N4CCN(c5ccccc5)CC4)c3c2c1,75,96,77,83,77
CCCn1c(Nc2nc3ccccc3n2C)nc2ccccc21,3.1*,102,2.2*,3.0*,2.0*
CN(CP(=O)(O)CCc1ccccc1)S(C)(=O)=O,98,93,86,96,104
Cc1ccnc(NS(=O)(=O)c2ccccc2)n1,91,96,94,99,89
SMILES,H69AR inhibit,Lung fibro prol,HCT116 bCat-KO,HUVEC prolif 384,PTEN del growth
O=C(/C=C/c1ccco1)NC(=S)NNC(=O)c1ccco1,62,92,60,28*,62
Cc1nn(-c2ccc(F)cc2)c(C)c1NS(=O)(=O)c1ccc2ccccc2c1,36*,96,62,77,52
CC(=O)c1cc2c(cc1NC(=O)c1cc3nc(C(C)C)cc(C(F)(F)F)n3n1)OCO2,60,105,78,85,96
COc1ccc(NC(=O)/C(C#N)=C\c2cc(C)n(-c3ccc(Oc4ccc([N+](=O)[O-])cn4)cc3)c2C)cc1,33*,63,54,68,43
COc1ccc(Nc2ncc(C(=O)N3CCN(Cc4ccccc4)CC3)c3ccccc23)cc1,62,78,3.9*,52,3.4*
O=c1c2ccccc2c(/C=N/n2cnnc2)c(O)n1-c1ccccc1F,93,89,110,93,93
Cn1cnnc1SCC(=O)c1cc2ccccc2oc1=O,76,89,93,88,91
O=C1NC(=O)C(Nc2cccc3ccccc23)S1 (stereo not drawn),86,97,100,91,98
Cc1c(C(=O)Nc2ccc(F)cc2)oc2ccc(S(=O)(=O)N3CCCC3)cc12,71,103,98,95,98
N#Cc1ccccc1NC(=O)c1ccccc1OCC(=O)NCc1ccco1,79,96,101,105,110
Cc1nc(-c2c(C(F)(F)F)noc2-c2ccc(O)cc2O)cs1,88,99,75,110,84
COc1ccc(CNC(=O)C(c2ccncc2)N(C(=O)Cc2cccs2)c2ccccc2)cc1 (stereo not drawn),·,·,83,·,101
Cc1nn(-c2cc(N3CCCC3)ccc2[N+](=O)[O-])c(=O)c2ccccc12,33*,103,91,83,88
Cc1cc(=O)[nH]c(N/N=C/c2c(O)n(-c3ccccc3)c(=O)c3ccccc23)n1,·,·,89,·,84
Cc1c(CCC(=O)O)c(=O)oc2cc3occ(-c4ccc(F)cc4)c3cc12,102,91,96,104,90
CCOC(=O)CSC1=C(C#N)C(c2ccc3c(c2)OCO3)CC(=O)N1 (stereo not drawn),23*,79,51,69,49
O=C(OCC#CCSc1nnc(-c2ccc([N+](=O)[O-])cc2)o1)c1cccs1,37*,98,79,91,89
CC12CCC(c3c(C(=O)Nc4nccs4)nn(-c4ccccc4)c31)C2(C)C (stereo not drawn),20*,69,1.4*,100,1.6*
CCOC(=O)CSC1=C(C#N)C(c2ccc(Cl)cc2)CC(=O)N1 (stereo not drawn),86,93,97,96,90
Cc1cccc(OCc2nnc(SCC(=O)N3c4ccccc4CC3C)n2C)c1C (stereo not drawn),52,97,91,86,95
Cc1ccccc1N=C(NOCc1ccc(Cl)cc1Cl)c1nonc1N,9.2*,79,69,86,65
O=C(CCN1CCOCC1)c1ccccc1,79,93,1.2*,92,1.0*
CCn1nnc(NC(=O)C(C)Oc2ccc(Cl)cc2Cl)n1 (stereo not drawn),95,98,94,99,94
COc1ccc(-n2c(C)cc(C(=O)COc3ccc(-n4cnnn4)cc3)c2C)cc1,99,86,66,74,82
CCCCC(CCCC)=N/N=C/c1c(O)n(CC)c2cc(C3=NNC(=O)CC3)ccc12,33*,78,39,100,31
CCCCCCCCCCCCCCCC(O)C(N)CO (stereo not drawn),·,·,1.9*,·,1.5*
Oc1c(C(Nc2ccccn2)c2cccnc2)cc(Cl)c2cccnc12 (stereo not drawn),·,·,3.6*,·,4
CCn1c(SCC(=O)Nc2nccs2)nnc1-c1cc2cccc(OC)c2o1,96,106,94,109,82

# Bioassay records as filed in PubChem BioAssay.
